Experiment [1] concerns Rattus norvegicus. As to the kind of experiment: In vivo efficacy was evaluated using a carrageenan-induced rat paw edema model as ED50. The format is functional. The essentials:
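Male Sprague–Dawley rats (150–200 g) were fasted overnight and dosed po in vehicle (1% methocel or 5% Tween 80). After 1 h, baseline paw volume was measured by plethysmometry and 1% carrageenan in saline was injected subplantarly (500 µg/paw). Paw swelling was measured 3 h later and % inhibition calculated versus vehicle. ED50 used ≥4 dose points with 5 rats/group.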
In general terms: The carrageenan paw model is a standard test of acute inflammation.

For experiment [2], the target named is T1, Prostaglandin G/H synthase 1 (Homo sapiens, UniProt P23219).
The target of experiment [3] is T1, Prostaglandin G/H synthase 1. The format is tissue-based, Blood.
The target in experiment [4] is T2, Prostaglandin G/H synthase 2 (Homo sapiens, UniProt P35354).
T2 sequence (P35354 whole entry): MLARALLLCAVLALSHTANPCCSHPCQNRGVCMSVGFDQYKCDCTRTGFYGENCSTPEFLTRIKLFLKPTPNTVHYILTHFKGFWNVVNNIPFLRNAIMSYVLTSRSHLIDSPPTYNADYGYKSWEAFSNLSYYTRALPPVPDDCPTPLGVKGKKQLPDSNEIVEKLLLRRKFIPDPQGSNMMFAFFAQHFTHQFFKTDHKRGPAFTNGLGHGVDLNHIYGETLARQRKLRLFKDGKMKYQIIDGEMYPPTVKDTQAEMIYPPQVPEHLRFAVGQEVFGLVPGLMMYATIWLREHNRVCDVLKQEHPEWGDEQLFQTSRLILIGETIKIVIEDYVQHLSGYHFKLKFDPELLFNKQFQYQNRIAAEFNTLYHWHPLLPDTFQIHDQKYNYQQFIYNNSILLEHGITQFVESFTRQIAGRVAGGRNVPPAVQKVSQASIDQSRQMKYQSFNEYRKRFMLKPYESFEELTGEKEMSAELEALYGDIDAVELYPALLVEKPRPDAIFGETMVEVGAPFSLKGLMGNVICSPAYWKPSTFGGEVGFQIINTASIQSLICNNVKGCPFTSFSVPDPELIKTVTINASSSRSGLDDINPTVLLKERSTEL
The format is tissue-based, Blood.

The target in experiment [5] is T2, Prostaglandin G/H synthase 2. The format is cell-based, CHO.
The subject of experiment [6] is Rattus norvegicus. As to the kind of experiment: Compound was tested for 10 days at 100 mg/kg/day in rats activity measured as Cr leakage; Clean. The format is functional, organism-based.
Experiment [7] deals with Rattus norvegicus. As to the kind of experiment: In vivo efficacy was evaluated using a carrageenan-induced rat hyperalgesia model as ED50. The format is functional. The gist of the method: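 Male Sprague–Dawley rats (90–110 g) received intraplantar carrageenan (4.5 mg/paw). Compound was given orally 2 h after carrageenan. One hour later, the vocalization response to compression of the injected paw was measured with an algesiometer. ID50 was derived from at least four dose points.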

Experiment [8] relates to Rattus norvegicus. As to the kind of experiment: In vivo efficacy was evaluated using a LPS-induced rat pyresis model as ED50.
For experiment [9], the system named is Rattus norvegicus. As to the kind of experiment: In vivo efficacy was evaluated in adjuvant arthritis(21 day). The conditions noted are these: 504 h, read-out: ID50 (the source's name). The format is functional. The essentials:
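Arthritis was induced in female Lewis rats (7 weeks, 144–172 g) by intradermal left hind footpad injection of 0.5 mg Mycobacterium butyricum in light mineral oil; 10 rats/group. Secondary-paw volume, body weight and radiographs were recorded on days 0, 14 and 21. Analysis used two-factor repeated-measures ANOVA with Dunnett's test.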

T1 sequence (P23219 whole entry): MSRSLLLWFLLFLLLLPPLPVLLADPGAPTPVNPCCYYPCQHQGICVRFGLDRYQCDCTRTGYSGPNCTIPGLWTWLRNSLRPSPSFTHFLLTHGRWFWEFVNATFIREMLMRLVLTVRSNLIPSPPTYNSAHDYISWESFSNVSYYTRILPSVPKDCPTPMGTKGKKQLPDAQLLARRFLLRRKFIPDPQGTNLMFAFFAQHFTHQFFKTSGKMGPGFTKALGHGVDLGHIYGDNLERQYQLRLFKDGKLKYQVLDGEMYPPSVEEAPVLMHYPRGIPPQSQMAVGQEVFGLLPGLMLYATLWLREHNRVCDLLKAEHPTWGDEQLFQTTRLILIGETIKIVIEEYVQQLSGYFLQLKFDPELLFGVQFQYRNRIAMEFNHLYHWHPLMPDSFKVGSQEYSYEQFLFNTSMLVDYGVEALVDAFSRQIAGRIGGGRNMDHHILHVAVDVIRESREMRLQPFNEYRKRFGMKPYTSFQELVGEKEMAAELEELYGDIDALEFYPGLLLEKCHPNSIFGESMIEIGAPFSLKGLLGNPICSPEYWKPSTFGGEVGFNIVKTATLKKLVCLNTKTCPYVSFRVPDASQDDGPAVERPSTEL

Usually IC50 stands for the concentration that gives 50% inhibition. The compound `CS(=O)(=O)c1ccc(C2=C(c3cncc(Cl)c3)C(=O)CC2)cc1` yielded an ED50 in [1] of 1.3 mg/kg. Moreover, the IC50 in [2] and in experiment [3] was more than 100000 nM throughout.

For `CS(=O)(=O)c1ccc(C2=C(c3ccc(Cl)c(F)c3)C(=O)CC2)cc1`, the IC50 in experiment [4] was 150 nM; in experiment [2], 700 nM; in experiment [3], 100 nM; in experiment [5], 15 nM.

On to `CS(=O)(=O)c1ccc(C2=C(c3cncc(Br)c3)C(=O)CC2)cc1`, for which the values for the IC50 in [4], in experiment [2] and in experiment [5] were 1700 nM, more than 100000 nM and 300 nM, respectively.

Take `CS(=O)(=O)c1ccc(C2=C(c3ccc(F)cc3)C(=O)CC2)cc1`: the IC50 is 80 nM in experiment [4], 500 nM in experiment [2], 3700 nM in experiment [3] and 19 nM in [5]. Also, the ED50 in [1] was 3 mg/kg.

As to `CS(=O)(=O)c1ccc(C2=C(Oc3cc(F)cc(F)c3)C(=O)CC2)cc1`, the IC50 in experiment [4] is 1100 nM; in experiment [2] it was 2700 nM; in experiment [3] it was 94000 nM; in [5], 17 nM. Besides, in experiment [1], the ED50 came to 6.6 mg/kg.

As for `CS(=O)(=O)c1ccc(C2=C(c3cc(Cl)cc(Cl)c3)C(=O)CC2)cc1`, the IC50 in [4] is 280 nM; in experiment [2] it was 9200 nM; in experiment [3] it was more than 100000 nM; in [5], 14 nM. In experiment [1], this compound gave an ED50 of more than 10 mg/kg.

In [1], `CS(=O)(=O)c1ccc(C2=C(c3ccccc3)C(=O)CC2)cc1` yielded an ED50 of 10 mg/kg. Further, the IC50 in [2] came out at 3100 nM; in [3], 4100 nM; in experiment [5] it was 11 nM.

For the compound `CS(=O)(=O)c1ccc(C2=C(c3cc(Cl)ccn3)C(=O)CC2)cc1`, the IC50 in experiment [4] came out at 520 nM; in experiment [2] it was 27000 nM; in experiment [3], 34000 nM; in [5], 190 nM. The ED50 in experiment [1] was 2.5 mg/kg.

On to `CS(=O)(=O)c1ccc(C2=C(c3ccc(F)c(Cl)c3)C(=O)CC2)cc1`, for which the IC50 in [4] turned out to be 90 nM; in experiment [2] it was 300 nM; in [5], 9 nM.

`CS(=O)(=O)c1ccc(C2=C(c3cc(Br)ccn3)C(=O)CC2)cc1`: the IC50 was determined as 470 nM in experiment [4], 18000 nM in experiment [2] and 630 nM in [5].

Consider `COc1ccncc1C1=C(c2ccc(S(C)(=O)=O)cc2)CCC1=O`, for which the IC50 in experiment [4] came to 90 nM; in [2], 60 nM; in experiment [5], 150 nM.

As for `CS(=O)(=O)c1ccc(C2=C(c3ccc(F)c(F)c3)C(=O)CC2)cc1`, the IC50 amounted to 210 nM in [4], 1700 nM in [2], 3200 nM in experiment [3] and 14 nM in experiment [5].

For `CS(=O)(=O)c1ccc(C2=C(c3cccc(F)c3)C(=O)CC2)cc1`, the values for the IC50 in experiment [4], in experiment [2] and in experiment [5] were 340 nM, 6600 nM and 14 nM, respectively. The compound further gave an ED50 in experiment [1] of 6.4 mg/kg.

Turning to `CC(C)(C)C#CC1=C(c2ccc(S(C)(=O)=O)cc2)CCC1=O`, the IC50 in [4] was 5200 nM; in experiment [2] it was more than 100000 nM; in [5] it was 150 nM.

`CS(=O)(=O)c1ccc(C2=C(c3cccnc3)C(=O)CC2)cc1`: the IC50 in [4] was 640 nM; in [2], 34000 nM; in experiment [3], 73000 nM; in experiment [5] it was 170 nM. Moreover, the Cr leakage result in [6] is “Clean”. The ED50 in experiment [1] worked out at 1.7 mg/kg; in experiment [7], 0.7 mg/kg; in experiment [8] it was 0.7 mg/kg; in [9], 0.6 mg/kg.

Consider `CS(=O)(=O)c1ccc(C2=C(c3cc(F)cc(F)c3)C(=O)CC2)cc1`, for which the IC50 in [4] turned out to be 620 nM; in experiment [3] it was 61000 nM; in experiment [5] it was 15 nM. The Cr leakage result in experiment [6] is given as “Clean”. In addition, the ED50 was determined as 2.6 mg/kg in [1], 3 mg/kg in experiment [7], 0.8 mg/kg in experiment [8] and 4 mg/kg in experiment [9].

As to `CS(=O)(=O)c1ccc(C2=C(c3ccccc3)C(=O)OC2)cc1` [ROFECOXIB], the ED50 in [1] amounted to 1.7 mg/kg.

The compound `Cc1ccc(-c2cc(C(F)(F)F)nn2-c2ccc(S(N)(=O)=O)cc2)cc1` [CELECOXIB] showed an ED50 in experiment [1] of 3.2 mg/kg.

For `CS(=O)(=O)c1ccc(C2=C(c3cc4ccccc4s3)C(=O)CC2)cc1`, the results for the IC50 in experiment [4], in [2] and in experiment [5] were 80 nM, 100 nM and 14 nM, respectively.

Consider `CS(=O)(=O)c1ccc(C2=C(/C=C/c3ccc(F)cc3)C(=O)CC2)cc1`, for which the IC50 in experiment [4] stood at 500 nM; in [3] it was 27000 nM; in experiment [5], 175 nM. This compound gave an ED50 in [1] of more than 10 mg/kg.

Take `CS(=O)(=O)c1ccc(C2=C(c3cc(Cl)c(Cl)c(Cl)c3)C(=O)CC2)cc1`: the IC50 stood at 930 nM in experiment [4], 2500 nM in [2] and 6 nM in experiment [5].

In the case of `CS(=O)(=O)c1ccc(C2=C(c3ccccn3)C(=O)CC2)cc1`, the IC50 is 9800 nM in experiment [4], more than 10000 nM in [2] and 1530 nM in experiment [5].

For `CS(=O)(=O)c1ccc(C2=C(C#Cc3ccccc3)C(=O)CC2)cc1`, the half-maximal inhibitory concentration (IC50) came out at 640 nM in [4] and 6 nM in experiment [5].

For the compound `Cc1ccncc1C1=C(c2ccc(S(C)(=O)=O)cc2)CCC1=O`, the IC50 in [4] is 450 nM; in experiment [2] it was 5500 nM; in experiment [3] it was 4100 nM; in experiment [5], 440 nM.

The record behind these values is ChEMBL document CHEMBL1132626 (J Med Chem, 1999).
